Measurements from ChEMBL document CHEMBL1144927, “Discovery of a novel and highly potent noncompetitive AMPA receptor antagonist” (2003).

What was measured:
[1] = Anticonvulsant activity against audiogenic seizures in DBA/2 mice 30 min after intraperitoneal administration (tonic phase); assay type: functional; settings: Mus musculus, ip, 0.5 h
Method in brief: (§1)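 DBA/2 mice, genetically susceptible to sound-induced seizures (8-12 g, 22-25 days old, either sex), were dosed ip in groups of 10 with vehicle or each dose. Dosing solution was freshly prepared in 50% DMSO/50% sterile 0.9% saline. Mice received auditory stimulation 30 min later and were scored for latency and incidence of seizure phases. ED50 per phase was fitted by Litchfield-Wilcoxon, with 95% confidence limits.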

[2] = Anticonvulsant activity against audiogenic seizures in DBA/2 mice 30 min after intraperitoneal administration (clonic phase); assay type: functional; settings: Mus musculus, ip, 0.5 h; method in brief: as §1

COc1cc2c(cc1OC)C(c1ccc(Br)cc1)N(C(C)=O)CC2 (stereo not given)
ED50 [1]: 16.5 µmol/kg | ED50 [2]: 43.1 µmol/kg

COc1cc2c(cc1OC)C(c1ccc(F)cc1)N(C(C)=O)CC2 (stereo not given)
ED50 [1]: 18 µmol/kg | ED50 [2]: 36.8 µmol/kg

COc1cc2c(cc1OC)C(c1ccccc1)N(C(C)=O)CC2 (stereo not given)
ED50 [1]: 37.7 µmol/kg | ED50 [2]: 53.5 µmol/kg

COc1cc2c(cc1OC)C(c1ccc(Cl)cc1)N(C(C)=O)CC2 (stereo not given)
ED50 [1]: 2.4 µmol/kg | ED50 [2]: 4.2 µmol/kg

COc1cc2c(cc1OC)C(c1ccc(N)cc1)N(C(C)=O)CC2 (stereo not given)
ED50 [1]: 21.1 µmol/kg | ED50 [2]: 32.1 µmol/kg

CC(=O)N1N=C(c2ccc(N)cc2)c2cc3c(cc2C[C@H]1C)OCO3 [TALAMPANEL]
ED50 [1]: 9.7 µmol/kg | ED50 [2]: 13.4 µmol/kg

COc1cc2c(cc1OC)C(c1ccc(N)cc1)=NNC(=O)C2
ED50 [2]: 15 µmol/kg

COc1cc2c(cc1OC)C(c1ccc([N+](=O)[O-])cc1)N(C(C)=O)CC2 (stereo not given)
ED50 [1]: > 100 µmol/kg | ED50 [2]: > 100 µmol/kg
